Source: ChEMBL document CHEMBL1156597, “Structure-activity relationship of kahalalide F synthetic analogues” (J Med Chem, 2008)

What was measured:
LoVo [1] = assay: Cytotoxicity against human doxorubicin resistant LoVo cells after 48 hrs by SRB assay; type: functional; details: for CC50: read-out: LC50 (the source's name)
In short: (§1)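 Cells grown in RPMI 1640 with 10% FBS and penicillin/streptomycin at 37 °C and 5% CO₂, trypsinized, then seeded at 5 × 10³/well. After 18 h drug-free attachment, samples in DMSO/EtOH/PBS (0.5:0.5:99) were added for 48 h continuous exposure. Cells were fixed with cold TCA (1 h, 4 °C) and stained with SRB (10 min). Tris-solubilized stain read at 490 nm. Triplicate wells, mean ± SD; GI₅₀ derived.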

A549 = assay: Cytotoxicity against human A549 cells after 48 hrs by SRB assay; type: functional, cell-based; details: Homo sapiens, A549, 48 h; in short: as §1
[2] = Cytotoxicity against human IGROV cells after 48 hrs by SRB assay; type: functional; details: for CC50: read-out: LC50 (the source's name); in short: as §1
LoVo [3] = assay: Cytotoxicity against human LoVo cells after 48 hrs by SRB assay; type: functional; details: for CC50: read-out: LC50 (the source's name)
HT-29 = assay: Cytotoxicity against human HT29 cells after 48 hrs by SRB assay; type: functional, cell-based; details: Homo sapiens, HT-29, 48 h; for CC50: read-out: LC50 (the source's name); in short: as §1
SK-MEL-28 = assay: Cytotoxicity against human SK-MEL-28 cells after 48 hrs by SRB assay; type: functional, cell-based; details: Homo sapiens, SK-MEL-28, 48 h; for GI50: read-out: GI50; for CC50: read-out: LC50 (the source's name); in short: as §1
[4] = Cytotoxicity against human IGROV-ET cells after 48 hrs by SRB assay; type: functional; details: for CC50: read-out: LC50 (the source's name); in short: as §1
PANC-1 = assay: Cytotoxicity against human PANC1 cells after 48 hrs by SRB assay; type: functional; details: PANC-1, 48 h; for CC50: read-out: LC50 (the source's name); in short: as §1
[5] = Cytotoxicity against human HeLa-APL cells after 48 hrs by SRB assay; type: functional; in short: as §1
K562 = assay: Cytotoxicity against human K562 cells after 48 hrs by SRB assay; type: functional; details: K562, 48 h, read-out: LC50 (the source's name); in short: as §1
DU-145 = assay: Cytotoxicity against human DU145 cells after 48 hrs by SRB assay; type: functional, cell-based; details: Homo sapiens, DU-145, 48 h; for GI50: read-out: GI50; for CC50: read-out: LC50 (the source's name); in short: as §1
HeLa = assay: Cytotoxicity against human HeLa cells after 48 hrs by SRB assay; type: functional; details: for CC50: read-out: LC50 (the source's name); in short: as §1

Row | SMILES | GI50 (LoVo [1]) [µM] | TGI (LoVo [1]) [µM] | CC50 (LoVo [1]) [µM] | LC50 (A549) [µM] | CC50 [2] [µM] | GI50 (LoVo [3]) [µM] | TGI (LoVo [3]) [µM] | CC50 (LoVo [3]) [µM] | CC50 (HT-29) [µM] | CC50 (SK-MEL-28) [µM] | CC50 [4] [µM] | GI50 (PANC-1) [µM] | TGI (PANC-1) [µM] | CC50 (PANC-1) [µM] | LC50 (concentration giving 50% net cell kill) [5] [µM] | CC50 (K562) [µM] | TGI (DU-145) [µM] | GI50 (DU-145) [µM] | CC50 (DU-145) [µM] | CC50 (HeLa) [µM] | further results
1 | CC[C@@H]1NC(=O)[C@H](Cc2ccccc2)NC(=O)[C@@H](C(C)C)NC(=O)[C@@H]([C@H](C)CC)NC(=O)[C@H](NC(=O)[C@H](NC(=O)[C@H](CCCN)NC(=O)[C@H]2CCCN2C(=O)[C@H](NC(=O)[C@@H](NC(=O)[C@@H](NC(=O)[C@H](NC(=O)CCCC(C)C)C(C)C)[C@@H](C)O)C(C)C)C(C)C)[C@H](C)CC)[C@H](C)OC(=O)[C@H](C(C)C)NC1=O | 2.72 | 2.82 | 2.93 | 1.83 | 1.39 | 3.03 | 3.86 | 4.93 | 5.25 | 1.98 | 1.17 | 3.09 | 4.98 | 2.83 | 1.84 | 4.26 | 3.07 | 3.05 | 1.7 | 1.6 | TGI [2]: 2.22 µM; GI50 ([2]; read-out: GI50): 2.81 µM; GI50 (HT-29): 7.35 µM; TGI (HT-29): 9.27 µM; TGI (SK-MEL-28): 3.83 µM; GI50 (SK-MEL-28): 4.48 µM; TGI [4]: 1.43 µM; GI50 ([4]; read-out: GI50): 1.64 µM
2 | C/C=C1\NC(=O)[C@H](Cc2ccccc2)NC(=O)[C@@H](C(C)C)NC(=O)[C@@H]([C@H](C)CC)NC(=O)[C@H](N)[C@H](C)OC(=O)[C@H](C(C)C)NC1=O | – | – | 9.86 | 3.58 | 2.71 | 14.9 | 16.9 | 9.83 | 10.3 | 3.87 | 2.28 | 4.35 | 9.72 | 5.52 | 3.58 | 8.32 | 6 | 5.1 | 3.31 | 3.13 | TGI [4]: 5.58 µM; GI50 ([4]; read-out: GI50): 4.4 µM; GI50 (HeLa): 0.74 µM; TGI (HeLa): 5.42 µM
3 | CC[C@@H](C)[C@@H](NC(=O)[C@H](CCCN)NC(=O)[C@H]1CCCN1C(=O)[C@H](NC(=O)[C@@H](NC(=O)[C@@H](NC(=O)[C@H](NC(=O)CCCC(C)C)C(C)C)[C@@H](C)O)C(C)C)C(C)C)C(=O)N[C@H]1C(=O)N[C@H]([C@H](C)CC)C(=O)N[C@H](C(C)C)C(=O)N[C@@H](Cc2ccccc2)C(=O)N[C@H](CC)C(=O)N[C@@H](C(C)C)C(=O)O[C@H]1C | 1.76 | 2 | 2.28 | 1.83 | 0.963 | 2.63 | 2.74 | 2.83 | 3.21 | 1.98 | 0.748 | 4.09 | 4.98 | 2.83 | 1.84 | 2.73 | 3.04 | 3.26 | 1.7 | 1.6 | TGI (A549): 3.02 µM; GI50 (A549; read-out: GI50): 3.23 µM; GI50 (HT-29): 3.66 µM; TGI (HT-29): 3.41 µM; TGI (SK-MEL-28): 3.36 µM; GI50 (SK-MEL-28): 3.1 µM
4 | C/C=C1\NC(=O)[C@H](Cc2ccccc2)NC(=O)[C@@H](C(C)C)NC(=O)[C@@H]([C@H](C)CC)NC(=O)[C@H](NC(=O)[C@H](NC(=O)[C@H](CCCN)NC(=O)[C@H]2CCCN2C(=O)[C@H](NC(=O)[C@@H](NC(=O)[C@@H](NC(=O)[C@@H](C)NC(=O)CCCC(C)C)[C@@H](C)O)C(C)C)C(C)C)[C@H](C)CC)[C@H](C)OC(=O)[C@H](C(C)C)NC1=O | 0.8 | 1.27 | 1.85 | 1.4 | 0.828 | 1.98 | 2.26 | 2.22 | 3.34 | 1.47 | 0.714 | 1.66 | 1.9 | 2.18 | 1.18 | 3.31 | 1.48 | 1.81 | 1.2 | 0.963 | TGI (A549): 1.43 µM; GI50 (A549; read-out: GI50): 1.46 µM; GI50 (HT-29): 3.03 µM; TGI (HT-29): 3.18 µM; TGI (SK-MEL-28): 1.7 µM; GI50 (SK-MEL-28): 1.99 µM; GI50 [5]: 1.68 µM; TGI [5]: 1.42 µM; GI50 (HeLa): 1.03 µM; TGI (HeLa): 0.998 µM
5 | C/C=C1\NC(=O)[C@H](Cc2ccccc2)NC(=O)[C@@H](C(C)C)NC(=O)[C@@H]([C@H](C)CC)NC(=O)[C@H](NC(=O)[C@H](NC(=O)[C@H](CCCN)NC(=O)[C@H]2CCCN2C(=O)[C@H](NC(=O)[C@@H](NC(=O)[C@@H](NC(=O)[C@@H](CCC(=O)O)NC(=O)CCCC(C)C)[C@@H](C)O)C(C)C)C(C)C)[C@H](C)CC)[C@H](C)OC(=O)[C@H](C(C)C)NC1=O | 2.03 | 2.22 | 2.43 | 1.8 | 0.844 | 1.95 | 2.2 | 2.49 | 3.01 | 1.95 | 0.705 | 5.31 | 4.88 | 2.77 | 1.8 | 3.04 | 3.01 | 2.84 | 1.66 | 1.57 | TGI (A549): 2.96 µM; GI50 (A549; read-out: GI50): 3.25 µM; GI50 (HT-29): 2.91 µM; TGI (HT-29): 2.96 µM; TGI (SK-MEL-28): 3.75 µM; GI50 (SK-MEL-28): 3.73 µM; GI50 [4]: 0.969 µM; GI50 ([4]; read-out: GI50): 1.31 µM; GI50 [5]: 2.91 µM; TGI [5]: 3.57 µM; GI50 (HeLa): 2.94 µM; TGI (HeLa): 2.72 µM
6 | C/C=C1\NC(=O)[C@H](Cc2ccccc2)NC(=O)[C@@H](C(C)C)NC(=O)[C@@H]([C@H](C)CC)NC(=O)[C@H](NC(=O)[C@H](NC(=O)[C@H](CCCN)NC(=O)[C@H]2CCCN2C(=O)[C@H](NC(=O)[C@@H](NC(=O)[C@@H](NC(=O)[C@@H](CCC(N)=O)NC(=O)CCCC(C)C)[C@@H](C)O)C(C)C)C(C)C)[C@H](C)CC)[C@H](C)OC(=O)[C@H](C(C)C)NC1=O | 0.61 | 1.08 | 1.67 | 0.664 | 0.743 | 1.46 | 1.8 | 2.22 | 2.87 | 1.23 | 0.653 | 0.168 | 0.222 | 0.361 | 1.8 | 2.79 | 1.39 | 1.46 | 1.32 | 0.915 | GI50 (A549): 0.35 µM; GI50 (A549; read-out: GI50): 0.234 µM; GI50 (HT-29): 2.3 µM; TGI (HT-29): 2.56 µM; TGI (SK-MEL-28): 1.28 µM; GI50 (SK-MEL-28): 1.34 µM; GI50 [4]: 0.947 µM; GI50 ([4]; read-out: GI50): 1.33 µM; GI50 [5]: 2.42 µM; TGI [5]: 3.2 µM; GI50 (HeLa): 0.452 µM; TGI (HeLa): 0.649 µM
